According to ChEMBL document CHEMBL4706621, “An attempt to chemically state the cross-talk between monomers of COX homodimers by double/hybrid inhibitors mofezolac-spacer-mofezolac and mofezolac-spacer-arachidonic acid” (Eur J Med Chem, 2021):

Columns and labels:
[1] = target: T1, Prostaglandin G/H synthase 1 (Ovis aries, UniProt P05979); test: Inhibition of ovine COX-1 assessed as peroxidase activity using arachidonic acid as substrate by colorimetric method
T1 sequence (P05979 whole entry): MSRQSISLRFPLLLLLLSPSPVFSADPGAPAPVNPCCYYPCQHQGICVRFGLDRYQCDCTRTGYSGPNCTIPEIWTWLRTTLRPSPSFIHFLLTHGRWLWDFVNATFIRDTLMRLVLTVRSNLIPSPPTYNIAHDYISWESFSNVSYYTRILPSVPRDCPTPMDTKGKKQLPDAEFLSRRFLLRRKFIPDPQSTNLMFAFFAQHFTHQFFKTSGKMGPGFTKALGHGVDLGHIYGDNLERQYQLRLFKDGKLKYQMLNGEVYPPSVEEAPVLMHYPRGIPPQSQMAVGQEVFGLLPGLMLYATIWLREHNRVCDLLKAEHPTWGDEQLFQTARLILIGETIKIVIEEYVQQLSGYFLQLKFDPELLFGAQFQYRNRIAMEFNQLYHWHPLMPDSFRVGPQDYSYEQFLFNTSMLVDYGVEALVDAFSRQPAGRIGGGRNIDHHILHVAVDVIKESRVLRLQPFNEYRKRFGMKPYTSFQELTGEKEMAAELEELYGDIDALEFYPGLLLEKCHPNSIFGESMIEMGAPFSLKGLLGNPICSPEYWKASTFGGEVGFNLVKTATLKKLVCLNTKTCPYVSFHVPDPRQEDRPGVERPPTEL
How it was run: (§1)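 Colorimetric COX inhibitor screening kit measuring cyclooxygenase peroxidase activity on arachidonic acid substrate, read as oxidized TMPD at 590 nm. Compound stocks are made in DMSO. IC50 is the mean of at least three independent measurements. Percent inhibition is taken at the highest final inhibitor concentration, 50 µM.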

[2] = target: T2, Prostaglandin G/H synthase 2 (Homo sapiens, UniProt P35354); test: Inhibition of human COX-2 assessed as peroxidase activity using arachidonic acid as substrate by colorimetric method; how it was run: as §1
T2 sequence (P35354 whole entry): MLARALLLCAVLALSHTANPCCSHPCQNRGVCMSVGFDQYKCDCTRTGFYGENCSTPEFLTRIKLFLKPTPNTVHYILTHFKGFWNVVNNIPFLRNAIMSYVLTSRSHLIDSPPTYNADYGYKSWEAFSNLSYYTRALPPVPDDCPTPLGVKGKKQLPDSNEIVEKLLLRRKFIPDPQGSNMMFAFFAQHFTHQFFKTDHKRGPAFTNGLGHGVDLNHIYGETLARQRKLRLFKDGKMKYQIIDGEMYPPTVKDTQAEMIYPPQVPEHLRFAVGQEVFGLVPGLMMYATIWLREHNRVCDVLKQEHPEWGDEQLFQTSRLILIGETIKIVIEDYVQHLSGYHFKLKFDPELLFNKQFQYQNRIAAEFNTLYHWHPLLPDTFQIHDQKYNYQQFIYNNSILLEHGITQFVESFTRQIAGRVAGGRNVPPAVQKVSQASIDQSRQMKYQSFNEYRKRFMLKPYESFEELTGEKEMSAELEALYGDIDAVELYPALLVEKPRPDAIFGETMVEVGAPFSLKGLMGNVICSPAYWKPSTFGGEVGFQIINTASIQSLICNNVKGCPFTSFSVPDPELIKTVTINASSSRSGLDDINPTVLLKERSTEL

[3] = target: T3, Prostaglandin G/H synthase 1 (Ovis aries) (UniProt P05979); test: Inhibition of ovine COX-1 assessed as peroxidase activity using arachidonic acid as substrate at 50 uM by colorimetric method; how it was run: as §1
T3 sequence (whole entry): T1 sequence (P05979 whole entry)

[4] = Selectivity index, ratio of IC50 for human COX-2 to IC50 for ovine COX-1
How it was run: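 Selectivity index is calculated as COX-2 IC50 divided by COX-1 IC50, each taken from the colorimetric TMPD peroxidase assay with arachidonic acid substrate.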

[5] = test system: Plasma; test: Antiplatelet activity in human platelet-rich plasma assessed as inhibition of arachidonic acid-induced platelet aggregation by turbidimetric method; format: functional
How it was run: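 Platelet-rich and platelet-poor plasma prepared from human whole blood (n=3) by differential centrifugation. Compounds pre-incubated in PRP for 2 min, then aggregation is induced with 500 µM arachidonic acid and followed turbidimetrically in an aggregometer. IC50 is determined from several concentrations, in triplicate. Acetylsalicylic acid is the positive control; 1% DMSO vehicle is the negative control.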

[6] = test system: Plasma; test: Anticoagulant activity in human plasma assessed as activated partial thromboplastin time at 100 uM; format: functional
How it was run: (§2)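 Human platelet-poor plasma from whole blood (n=3) by differential centrifugation, run on a coagulation analyzer. Compounds at 100 µM incubated with plasma 15 min at room temperature, then 2 min at 37 °C. For aPTT, cephalin is added for 2 min and clotting is started with 0.025 M CaCl2. For PT, PBS is added for 3 min and clotting is started with calcium thromboplastin. Clotting time is read in seconds at 37 °C. Negative control is 1% DMSO; positive control is 100 µM rivaroxaban.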

[7] = test system: Plasma; test: Anticoagulant activity in human plasma assessed as prothrombin time at 100 uM; format: functional; how it was run: as §2
[8] = Hemolytic activity against human erythrocytes assessed as hemolysis incubated for 3 hrs by spectrophotometric analysis relative to control; format: ADME, cell-based, Erythrocyte; settings: read-out: Activity
How it was run: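 Citrated human blood (n=3) centrifuged at 2500 rpm for 15 min. The erythrocyte pellet is washed three times and resuspended in PBS pH 7.4. Compounds are incubated with the erythrocytes for 3 h at 37 °C. After centrifugation, released hemoglobin is read at 540 nm. Controls are 1% DMSO (negative) and 1% Triton X-100 (positive). Below 10% counts as non-hemolytic.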

[9] = test system: Vero; test: Cytotoxicity against African green monkey Vero cells at 10 uM measured after 48 hrs by MTT assay relative to control; format: cell-based; settings: chlorocebus sabaeus
How it was run: (§3)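 Vero cells grown at 37 °C in 5% CO2 in medium with 10% inactivated FBS. Cells seeded at 3.2×10^4 per well and grown 24 h, then exposed to compounds for 48 h (n = 4). Control is DMEM with 10% FBS and 1% DMSO. MTT (2.5 mg/mL solution) is added for 3 h, formazan is dissolved in DMSO and absorbance is read at 570 nm. Viability is given as % of untreated cells, mean ± SD.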

[10] = test system: Vero; test: Cytotoxicity against African green monkey Vero cells at 100 uM measured after 48 hrs by MTT assay relative to control; format: cell-based; settings: chlorocebus sabaeus; how it was run: as §3
[11] = Genotoxicity in Salmonella typhimurium TA97 at 10 to 500 uM by AMES test; format: toxicity; settings: salmonella enterica subsp. enterica serovar typhimurium, dose 10-500 µM
How it was run: (§4)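 Ames reverse mutation to histidine prototrophy using S. typhimurium TA97, TA98, TA100 and TA102. Compounds are dissolved in DMSO and tested at 10, 100 and 500 µM.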

[12] = Genotoxicity in Salmonella typhimurium TA98 at 10 to 500 uM by AMES test; format: toxicity; settings: salmonella enterica subsp. enterica serovar typhimurium, dose 10-500 µM; how it was run: as §4
[13] = Genotoxicity in Salmonella typhimurium TA100 at 10 to 500 uM by AMES test; format: toxicity; settings: salmonella enterica subsp. enterica serovar typhimurium, dose 10-500 µM; how it was run: as §4
[14] = Genotoxicity in Salmonella typhimurium TA102 at 10 to 500 uM by AMES test; format: toxicity; settings: salmonella enterica subsp. enterica serovar typhimurium, dose 10-500 µM; how it was run: as §4
[15] = Mutagenicity in Escherichia coli PQ35 at 10 to 500 uM by SOS-chromotest; format: toxicity; settings: dose 10-500 µM
How it was run: (§5)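 SOS chromotest spot assay with E. coli PQ35 and PQ37. An overnight culture is diluted in LB and grown at 37 °C to 2×10^8 bacteria/mL. Then 0.1 mL is mixed in top agar and poured on M63 plates. 10 µL of compound in DMSO (10, 100 or 500 µM) is spotted centrally and plates are incubated overnight at 37 °C. A blue ring around the inhibition zone indicates genotoxicity. Run in triplicate with 4-NQO as positive control.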

[16] = Mutagenicity in Escherichia coli PQ37 at 10 to 500 uM by SOS-chromotest; format: toxicity; settings: dose 10-500 µM; how it was run: as §5
[17] = target: T4, Prostaglandin G/H synthase 2 (Homo sapiens) (UniProt P35354); test: Inhibition of human COX-2 assessed as peroxidase activity using arachidonic acid as substrate at 50 uM by colorimetric method; how it was run: as §1
T4 sequence (whole entry): T2 sequence (P35354 whole entry)

Row | Structure (SMILES) | IC50 [1] [nM] | IC50 [2] [nM] | inhibition [3] [%] | Ratio IC50 [4] | IC50 [5] [nM] | APTT [6] [s] | PT [7] [s] | hemolysis at 3 h [8] [%] | Activity [9] [%] | Activity [10] [%] | Activity [11] | Activity [12] | Activity [13] | Activity [14] | Activity [15] | Activity [16] | inhibition [17] [%]
1 | COc1ccc(-c2noc(CC(=O)NCc3ccc(CNC(=O)Cc4onc(-c5ccc(OC)cc5)c4-c4ccc(OC)cc4)cc3)c2-c2ccc(OC)cc2)cc1 | > 50000 | > 50000 | – | – | – | – | – | – | – | – | – | – | – | – | – | – | –
2 | COc1ccc(-c2noc(CC(=O)NCCCCNC(=O)Cc3onc(-c4ccc(OC)cc4)c3-c3ccc(OC)cc3)c2-c2ccc(OC)cc2)cc1 | 5500 | > 50000 | 74 | > 9 | – | – | – | – | – | – | – | – | – | – | – | – | –
3 | COc1ccc(-c2noc(CC(=O)O)c2-c2ccc(OC)cc2)cc1 [MOFEZOLAC] | – | – | – | – | 450 | 50.8 | 14.2 | 0 | 97 | 91 | Non-Toxic | Non-Toxic | Non-Toxic | Non-Toxic | Non-Toxic | Non-Toxic | –
4 | COc1ccc(-c2noc(CC(=O)NCCCCCCCCCCCCNC(=O)Cc3onc(-c4ccc(OC)cc4)c3-c3ccc(OC)cc3)c2-c2ccc(OC)cc2)cc1 | 7100 | > 50000 | 40 | > 7 | – | – | – | – | – | – | – | – | – | – | – | – | –
5 | COc1ccc(-c2noc(CC(=O)NCCCCCCNC(=O)Cc3onc(-c4ccc(OC)cc4)c3-c3ccc(OC)cc3)c2-c2ccc(OC)cc2)cc1 | 9000 | > 50000 | 50 | > 5.5 | – | – | – | – | – | – | – | – | – | – | – | – | –
6 | COc1ccc(-c2noc(CC(=O)Nc3ccc(-c4ccc(NC(=O)Cc5onc(-c6ccc(OC)cc6)c5-c5ccc(OC)cc5)cc4)cc3)c2-c2ccc(OC)cc2)cc1 | 80 | > 50000 | 73 | > 625 | 440 | 46.5 | 15.1 | 0 | 100 | 92 | Non-Toxic | Non-Toxic | Non-Toxic | Non-Toxic | Non-Toxic | Non-Toxic | –
7 | CCCCC/C=C\C/C=C\C/C=C\C/C=C\CCCC(=O)NCCCCNC(=O)Cc1onc(-c2ccc(OC)cc2)c1-c1ccc(OC)cc1 | – | 800 | 57 | 0.05 | – | – | – | – | – | – | – | – | – | – | – | – | 61
8 | COc1ccc(-c2noc(CC(=O)NCCCCN)c2-c2ccc(OC)cc2)cc1 | 950 | 3500 | 100 | 3.7 | – | – | – | – | – | – | – | – | – | – | – | – | 51
9 | COc1ccc(-c2noc(CC(=O)Nc3ccc(-c4ccc(N)cc4)cc3)c2-c2ccc(OC)cc2)cc1 | 75 | 300 | 85 | 4 | – | – | – | – | – | – | – | – | – | – | – | – | 71
10 | COc1ccc(-c2noc(CC(=O)Nc3ccc(N)cc3)c2-c2ccc(OC)cc2)cc1 | 24000 | 500 | 74 | 0.02 | – | – | – | – | – | – | – | – | – | – | – | – | 79
11 | CCCCC/C=C\C/C=C\C/C=C\C/C=C\CCCC(=O)Nc1ccc(NC(=O)Cc2onc(-c3ccc(OC)cc3)c2-c2ccc(OC)cc2)cc1 | 50 | > 50000 | 66 | – | 610 | 55.6 | 15.3 | 0 | 93 | 79 | – | – | – | – | – | – | –
12 | COc1ccc(-c2noc(CC(=O)NCCNC(=O)Cc3onc(-c4ccc(OC)cc4)c3-c3ccc(OC)cc3)c2-c2ccc(OC)cc2)cc1 | 13 | 120 | 75 | 9 | – | – | – | – | – | – | – | – | – | – | – | – | 45
13 | CC(=O)Oc1ccccc1C(=O)O [ASPIRIN] | – | – | – | – | 1110 | 50.3 | 14.6 | 0 | 100 | 95 | Non-Toxic | Non-Toxic | Non-Toxic | Non-Toxic | Non-Toxic | Non-Toxic | –
